# Measurements from ChEMBL document CHEMBL1151446, “The PhoQ-activating potential of antimicrobial peptides contributes to antimicrobial efficacy and is predictive of the induction of bacterial resistance” (2007).
# Calls of active or inactive are those of the source. No cut-off for these calls is given here. Where a SMILES comes first, the peptide text is derived from it.
# Key:
# [1] = tested on: Salmonella enterica subsp. enterica; test: Antibacterial activity against bacterial sensory kinase PhoQ deficient Salmonella enterica serovar Typhimurium CS009 assessed as direct antimicrobial activity after 16 hrs by modified twofold broth microdilution method; type: functional, Salmonella enterica subsp. enterica serovar Typhimurium
# Summary of the method: (§1)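 Broth microdilution MBC assay: 5 × 10^5 bacteria/ml in LB with a linear gradient of peptide concentrations. Peptide dilutions were made fresh in 0.2% BSA, 0.01% acetic acid and added after the inoculum. Plates were incubated at 37°C for 16 h, then spotted onto LB agar. MBC was the lowest concentration with no growth, averaged over at least three trials.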
# [2] = tested on: Salmonella enterica subsp. enterica; test: Antibacterial activity against bacterial sensory kinase PhoP deficient Salmonella enterica serovar Typhimurium CS053 after 16 hrs by modified twofold broth microdilution method; type: functional, Salmonella enterica subsp. enterica serovar Typhimurium; details: CS053, 16 h; summary of the method: as §1
# [3] = tested on: Salmonella enterica subsp. enterica; test: Antibacterial activity against bacterial sensory kinase PhoQ deficient Salmonella enterica serovar Typhimurium CS009 assessed as PhoQ-activating potential after 16 hrs by modified twofold broth microdilution method relative to wild type Salmonella enterica serovar Typhimurium ATCC 14028; type: functional, Salmonella enterica subsp. enterica serovar Typhimurium
# Summary of the method: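 PAP was calculated as MBC against wild-type ATCC 14028 minus MBC against PhoQ mutant CS009. Both MBCs came from the broth microdilution assay: 5 × 10^5 bacteria/ml in LB, 37°C for 16 h, spotting onto LB agar, no-growth endpoint, averaged over at least three trials.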
# [4] = tested on: Salmonella enterica subsp. enterica; test: Antibacterial activity against bacterial sensory kinase PhoQ deficient Salmonella enterica serovar Typhimurium expressing PhoPQ operon after 16 hrs by modified twofold broth microdilution method; type: functional, Salmonella enterica subsp. enterica serovar Typhimurium; summary of the method: as §1
# [5] = tested on: Salmonella enterica subsp. enterica; test: Antibacterial activity against bacterial sensory kinase PhoQ deficient Salmonella enterica serovar Typhimurium CS009 after 16 hrs by modified twofold broth microdilution method; type: functional, Salmonella enterica subsp. enterica serovar Typhimurium; details: CS009, 16 h; summary of the method: as §1
# [6] = tested on: Salmonella enterica subsp. enterica; test: (§2) Antibacterial activity against wild type Salmonella enterica serovar Typhimurium ATCC 14028 preincubated till 4 hrs at dosing schedule of 1 ug/ml at time zero, 1 ug/ml at 1st hr, 2 ug/ml at 2nd hr and final 4 ug/ml at 3rd hr assessed as increase in minimum bactericidal concentration measured after 16 hrs by modified twofold broth microdilution method in presence of 1 mM Mg2+ relative to naive unadapted bacteria; type: functional, Salmonella enterica subsp. enterica serovar Typhimurium
# [7] = target: T1, Virulence sensor histidine kinase PhoQ (Salmonella typhimurium (strain LT2 / SGSC1412 / ATCC 700720)) (UniProt P0DM80); test: Activation of PhoQ in Salmonella enterica serovar Typhimurium CS102 expressing PhoN fusion protein assessed as initiation of acid phosphatase reporter enzyme expression at 1 ug/ml in presence of 1 mM magnesium; details: Salmonella enterica subsp. enterica serovar Typhimurium
# T1 sequence (whole entry): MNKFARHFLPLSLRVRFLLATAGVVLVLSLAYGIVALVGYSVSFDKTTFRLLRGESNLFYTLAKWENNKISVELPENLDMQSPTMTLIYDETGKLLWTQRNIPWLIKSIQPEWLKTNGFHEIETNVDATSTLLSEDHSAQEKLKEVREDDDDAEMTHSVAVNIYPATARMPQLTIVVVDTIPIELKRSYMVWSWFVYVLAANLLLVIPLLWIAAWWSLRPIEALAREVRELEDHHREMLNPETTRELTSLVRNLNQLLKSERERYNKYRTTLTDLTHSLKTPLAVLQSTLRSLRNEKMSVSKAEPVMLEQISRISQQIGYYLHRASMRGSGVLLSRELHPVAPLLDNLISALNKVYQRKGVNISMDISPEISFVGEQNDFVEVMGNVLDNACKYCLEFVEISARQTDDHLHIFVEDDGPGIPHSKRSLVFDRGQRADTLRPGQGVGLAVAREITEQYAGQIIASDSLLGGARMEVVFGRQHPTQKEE
# Summary of the method: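 PhoPQ reporter strain CS102 (PhoQ-regulated acid phosphatase PhoN fusion) incubated in LB with peptide at 1 μg/ml plus 1 mM magnesium; acid phosphatase activity measured. Reference conditions were 50 μM MgCl2 (activating) and 5 mM MgCl2 (repressive). Mean of three replicate experiments.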
# [8] = tested on: Salmonella enterica subsp. enterica; test: Antibacterial activity against wild type Salmonella enterica serovar Typhimurium ATCC 14028 after 16 hrs by modified twofold broth microdilution method; type: functional, Salmonella enterica subsp. enterica serovar Typhimurium; details: ATCC 14028, 16 h; summary of the method: as §1
# [9] = tested on: Salmonella enterica subsp. enterica; test: Antibacterial activity against wild type Salmonella enterica serovar Typhimurium ATCC 14028 by modified twofold broth microdilution method; type: functional, Salmonella enterica subsp. enterica serovar Typhimurium
# [10] = tested on: Salmonella enterica subsp. enterica; test: Antibacterial activity against bacterial sensory kinase PhoQ deficient Salmonella enterica serovar Typhimurium CS009 by modified twofold broth microdilution method; type: functional, Salmonella enterica subsp. enterica serovar Typhimurium
# [11] = tested on: Salmonella enterica subsp. enterica; test: Antibacterial activity against bacterial sensory kinase PhoP deficient Salmonella enterica serovar Typhimurium CS053 assessed as direct antimicrobial activity after 16 hrs by modified twofold broth microdilution method; type: functional, organism-based; summary of the method: as §1
# [12] = tested on: Salmonella enterica subsp. enterica; test: Antibacterial activity against wild type Salmonella enterica serovar Typhimurium ATCC 14028 assessed as direct antimicrobial activity after 16 hrs by modified twofold broth microdilution method; type: functional, organism-based
# [13] = tested on: Salmonella enterica subsp. enterica; test: as §2, with “hr” for “hr assessed as increase in minimum bactericidal concentration”, “Mg2+” for “Mg2+ relative to naive unadapted bacteria”; type: functional, organism-based
Molecule,Activity [1],MBC [2],Activity [3],MBC [4],MBC [5],fold change (FC) [6],Activity [7],MBC [8],MIC [9],MIC [10],Activity [11],Activity [12],Activity [13]
CC[C@H](C)[C@H](NC(=O)[C@H](CCCCN)NC(=O)[C@@H](NC(=O)[C@@H](NC(=O)[C@H](CCCNC(=N)N)NC(=O)[C@H](C)NC(=O)[C@H](CC(C)C)NC(=O)[C@@H](N)CCCNC(=N)N)[C@@H](C)CC)C(C)C)C(=O)N[C@@H](CCCNC(=N)N)C(=O)N[C@H](C(=O)N[C@@H](C)C(=O)N[C@@H](CCCNC(=N)N)C(N)=O)C(C)C (H-RLARIVKIRVAR-NH2),13.1 µg/mL,13.3 mg/L,55.7 µg/mL,69 mg/L,13.1 mg/L,<=10,Active,68.8 mg/L,–,–,–,–,–
CC1(C)S[C@@H]2[C@H](NC(=O)[C@H](N)c3ccccc3)C(=O)N2[C@H]1C(=O)O [AMPICILLIN],–,–,–,–,–,–,–,–,10 mg/L,8 mg/L,–,–,–
CN(C)[C@@H]1C(O)=C(C(N)=O)C(=O)[C@@]2(O)C(O)=C3C(=O)c4c(O)cccc4[C@@](C)(O)[C@H]3C[C@@H]12 [TETRACYCLINE],–,–,–,–,–,–,–,–,3 mg/L,3 mg/L,–,–,–
CCn1cc(C(=O)O)c(=O)c2ccc(C)nc21 [NALIDIXIC ACID],–,–,–,–,–,–,–,–,3 mg/L,3 mg/L,–,–,–
CC(C)C[C@H](NC(=O)[C@H](CCCCN)NC(=O)[C@H](CCC(N)=O)NC(=O)[C@H](CC(N)=O)NC(=O)[C@H](CC(C)C)NC(=O)[C@H](CC(=O)O)NC(=O)[C@H](CCC(=O)O)NC(=O)[C@@H]1CCCN1C(=O)[C@@H](NC(=O)[C@H](C)NC(=O)CN)[C@@H](C)O)C(=O)N[C@@H](CO)C(N)=O (H-GATPEDLNQKLS-NH2),–,> 500 mg/L,–,> 500 mg/L,> 500 mg/L,–,–,> 500 mg/L,–,–,–,–,–
CC1(C)S[C@@H]2[C@H](NC(=O)C(C(=O)O)c3ccccc3)C(=O)N2[C@H]1C(=O)O (stereo not given in full) [CARBENICILLIN],–,–,–,–,–,–,–,–,10 mg/L,8 mg/L,–,–,–
COc1cc(Cc2cnc(N)nc2N)cc(OC)c1OC [TRIMETHOPRIM],–,–,–,–,–,–,–,–,1 mg/L,1 mg/L,–,–,–
CC[C@H](C)[C@H](NC(=O)[C@H](CCCNC(=N)N)NC(=O)[C@H](C)NC(=O)[C@H](CC(C)C)NC(=O)[C@@H](N)CCCNC(=N)N)C(=O)N[C@H](C(=O)N[C@H](C(=O)N[C@H](C(=O)N[C@@H](CCCNC(=N)N)C(=O)N[C@H](C(=O)N[C@@H](C)C(=O)N[C@@H](CCCNC(=N)N)C(N)=O)C(C)C)[C@@H](C)CC)C(C)C)C(C)C (H-RLARIVVIRVAR-NH2),6.2 µg/mL,6.5 mg/L,–,42.5 mg/L,6.2 mg/L,–,Active,32.8 mg/L,–,–,–,–,–
CC[C@H](C)[C@H](NC(=O)[C@H](CCCNC(=N)N)NC(=O)[C@H](C)NC(=O)[C@H](CC(C)C)NC(=O)[C@@H](N)CCCNC(=N)N)C(=O)N[C@H](C(=O)N1CCC[C@H]1C(=O)N[C@H](C(=O)N[C@@H](CCCNC(=N)N)C(=O)N[C@H](C(=O)N[C@@H](C)C(=O)N[C@@H](CCCNC(=N)N)C(N)=O)C(C)C)[C@@H](C)CC)C(C)C (H-RLARIVPIRVAR-NH2),46.7 µg/mL,45.4 mg/L,–,> 500 mg/L,46.7 mg/L,–,Active,> 500 mg/L,–,–,inactive,inactive,–
CC[C@H](C)[C@H](NC(=O)[C@H](CCCNC(=N)N)NC(=O)[C@H](C)NC(=O)[C@H](CC(C)C)NC(=O)[C@@H](N)CCCNC(=N)N)C(=O)N[C@H](C(=O)N[C@H](C(=O)N[C@H](C(=O)N[C@@H](CCCNC(=N)N)C(=O)N[C@H](C(=O)N[C@@H](C)C(=O)NCC(N)=O)C(C)C)[C@@H](C)CC)C(C)C)C(C)C (H-RLARIVVIRVAG-NH2),8.6 µg/mL,10.1 mg/L,22.8 µg/mL,34 mg/L,8.6 mg/L,–,Active,31.4 mg/L,–,–,–,–,–
CC[C@H](C)[C@H](NC(=O)[C@H](CCCNC(=N)N)NC(=O)[C@H](CCCNC(=N)N)NC(=O)[C@H](CC(C)C)NC(=O)[C@@H](N)CCCNC(=N)N)C(=O)N[C@H](C(=O)N[C@H](C(=O)N[C@H](C(=O)N[C@@H](CCCNC(=N)N)C(=O)N[C@H](C(=O)N[C@@H](C)C(=O)N[C@@H](CCCNC(=N)N)C(N)=O)C(C)C)[C@@H](C)CC)C(C)C)C(C)C (H-RLRRIVVIRVAR-NH2),4.2 µg/mL,3.8 mg/L,7.3 µg/mL,30 mg/L,4.2 mg/L,–,inactive,11.5 mg/L,–,–,–,–,Active
CC[C@H](C)[C@H](NC(=O)[C@H](CCCNC(=N)N)NC(=O)[C@H](Cc1c[nH]c2ccccc12)NC(=O)[C@H](CCCNC(=N)N)NC(=O)[C@@H](N)CCCNC(=N)N)C(=O)N[C@H](C(=O)N[C@H](C(=O)N[C@H](C(=O)N[C@@H](CCCNC(=N)N)C(=O)N[C@H](C(=O)N[C@@H](CCCNC(=N)N)C(=O)N[C@@H](CCCNC(=N)N)C(N)=O)C(C)C)[C@@H](C)CC)C(C)C)C(C)C (H-RRWRIVVIRVRR-NH2),5.7 µg/mL,6.4 mg/L,34.3 µg/mL,19 mg/L,5.7 mg/L,–,inactive,10 mg/L,–,–,–,–,–
GENTAMICIN,–,–,–,–,–,–,–,–,16 mg/L,16 mg/L,–,–,–
